The species entered for one data set is Homo sapiens. The data set is described as follows: Inhibition of human partial length FLT3 ITD mutant expressed in Escherichia coli BL21 assessed as residual activity at 1000 nM after 30 mins by Kinomescan method relative to control. Put shortly:
(§1)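 KINOMEscan binding panel of 456 kinases, with the test compound at a single concentration of 1 µM. Read-out is Percent Control.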

The target of data set [1] is Serine/threonine-protein kinase DCLK2 (Homo sapiens) (UniProt Q8N568). The data set is described as follows: Inhibition of wild-type human partial length DCAMKL2 (K273 to V664 residues) expressed in Escherichia coli BL21 assessed as residual activity at 1000 nM after 30 mins by Kinomescan method relative to control.
In data set [2] the target is Mitogen-activated protein kinase 8 (Homo sapiens) (UniProt P45983). The data set is described as follows: Inhibition of wild-type human full length JNK1 (M1 to Q384 residues) expressed in HEK293 cells assessed as residual activity at 1000 nM after 30 mins by Kinomescan method relative to control. It is filed as cell-based. An outline of the steps: (§2)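 Single-concentration screen at 1 µM across a 456-kinase KINOMEscan panel. The read-out is Percent Control for each kinase.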

Data set [3] addresses Tyrosine-protein kinase JAK1 (Homo sapiens) (UniProt P23458). Briefly: Inhibition of wild-type human partial length JAK1 JH2 pseudokinase domain (R537 to D855 residues) expressed in HEK293 cells assessed as residual activity at 1000 nM after 30 mins by Kinomescan method relative to control. Type of data set: cell-based.
Data set [4] deals with Dual specificity protein kinase CLK3 (Homo sapiens) (UniProt P49761). Briefly: Inhibition of wild-type human full length CLK3 (M1 to R490 residues) expressed in Escherichia coli BL21 assessed as residual activity at 1000 nM after 30 mins by Kinomescan method relative to control. An outline of the steps: (§3)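 Single-point screen at a fixed 1 µM, run within a 456-kinase DiscoveRx KINOMEscan panel. Each kinase's read-out is Percent Control, i.e. signal relative to a control without compound. Hits were scored by a Percent Control < 35 cut-off, and an S(35) selectivity score was calculated across the non-mutant kinases.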

Data set [5] addresses Serine/threonine-protein kinase MARK2 (Homo sapiens) (UniProt Q7KZI7). The data set is described as follows: Inhibition of wild-type human partial length MARK2 (M1 to R450 residues) expressed in Escherichia coli BL21 assessed as residual activity at 1000 nM after 30 mins by Kinomescan method relative to control.
Data set [6] concerns the target Aurora kinase A (Homo sapiens) (UniProt O14965). The data set is described as follows: Inhibition of wild-type human partial length AURKA (E122 to K401 residues) expressed in HEK293 cells assessed as residual activity at 1000 nM after 30 mins by Kinomescan method relative to control. Type of data set: cell-based.
In data set [7] the target is Testis-specific serine/threonine-protein kinase 3 (Homo sapiens) (UniProt Q96PN8). The data set is described as follows: Inhibition of wild-type human full length TSSK3 (M1 to T268 residues) expressed in HEK293 cells assessed as residual activity at 1000 nM after 30 mins by Kinomescan method relative to control. It is filed as cell-based.
Data set [8] relates to Tyrosine-protein kinase ABL1 (Homo sapiens), P00519 [T315I]. The data set is described as follows: Inhibition of human non-phosphorylated ABL1 T315I mutant (S229 to K512 residues) expressed in HEK293 cells assessed as residual activity at 1000 nM after 30 mins by Kinomescan method relative to control. It is filed as cell-based. An outline of the steps:
as §1

Data set [9] addresses Leucine-rich repeat serine/threonine-protein kinase 2 (Homo sapiens) (UniProt Q5S007). Briefly: Inhibition of wild-type human partial length LRRK2 (H970 to E2527 residues) expressed in HEK293 cells assessed as residual activity at 1000 nM after 30 mins by Kinomescan method relative to control. It is filed as cell-based.
The target of data set [10] is PDGFRA (platelet-derived growth factor receptor alpha) (Homo sapiens, UniProt P16234). Briefly: Inhibition of wild-type human partial length PDGFRA (V575 to D1002 residues) expressed in HEK293 cells assessed as residual activity at 1000 nM after 30 mins by Kinomescan method relative to control. Type of data set: cell-based. To be noted: read-out: Activity.
The target in data set [11] is Rhodopsin kinase GRK1 (Homo sapiens) (UniProt Q15835). The data set is described as follows: Inhibition of wild-type human full length GRK1 (M1 to S563 residues) expressed in HEK293 cells assessed as residual activity at 1000 nM after 30 mins by Kinomescan method relative to control. Type of data set: cell-based. An outline of the steps: as §2
The target in data set [12] is Mitogen-activated protein kinase kinase kinase 7 (Homo sapiens) (UniProt O43318). Briefly: Inhibition of wild-type human partial length TAK1 (M1 to Q303 residues) expressed in HEK293 cells assessed as residual activity at 1000 nM after 30 mins by Kinomescan method relative to control. Type of data set: cell-based.
The target of data set [13] is Mitogen-activated protein kinase kinase kinase kinase 3 (Homo sapiens) (UniProt Q8IVH8). The data set is described as follows: Inhibition of wild-type human partial length MAP4K3 (M1 to D301 residues) expressed in Escherichia coli BL21 assessed as residual activity at 1000 nM after 30 mins by Kinomescan method relative to control.
Data set [14] relates to Phosphatidylinositol 4,5-bisphosphate 3-kinase catalytic subunit alpha isoform (Homo sapiens), P42336 [Q546K]. Briefly: Inhibition of human partial length PIK3CA Q546K mutant (R108 to N1068 residues) expressed in HEK293 cells assessed as residual activity at 1000 nM after 30 mins by Kinomescan method relative to control. Type of data set: cell-based. Put shortly: as §3

Data set [15] concerns Receptor-type tyrosine-protein kinase FLT3 (Homo sapiens), P36888 [D835V]. Briefly: Inhibition of human partial length FLT3 D835V mutant (V592 to Y969 residues) expressed in Escherichia coli BL21 assessed as residual activity at 1000 nM after 30 mins by Kinomescan method relative to control. An outline of the steps:
as §1

Data set [16] concerns the target Maternal embryonic leucine zipper kinase (Homo sapiens) (UniProt Q14680). Briefly: Inhibition of wild-type human full length MELK (M1 to V651 residues) expressed in Escherichia coli BL21 assessed as residual activity at 1000 nM after 30 mins by Kinomescan method relative to control. Put shortly: as §2
Data set [17] concerns the target Atypical kinase COQ8B, mitochondrial (Homo sapiens) (UniProt Q96D53). The data set is described as follows: Inhibition of wild-type human full length ADCK4 (M1 to S544 residues) expressed in Escherichia coli BL21 assessed as residual activity at 1000 nM after 30 mins by Kinomescan method relative to control. An outline of the steps: as §3
Data set [18] addresses STE20-like serine/threonine-protein kinase (Homo sapiens) (UniProt Q9H2G2). The data set is described as follows: Inhibition of wild-type human partial length SLK (S14 to A307 residues) expressed in Escherichia coli BL21 assessed as residual activity at 1000 nM after 30 mins by Kinomescan method relative to control.
Data set [19] has as its target Tyrosine-protein kinase Fyn (Homo sapiens) (UniProt P06241). Briefly: Inhibition of wild-type human partial length FYN (T243 to L534 residues) expressed in Escherichia coli BL21 assessed as residual activity at 1000 nM after 30 mins by Kinomescan method relative to control.
In data set [20] the target is Casein kinase I isoform delta (Homo sapiens) (UniProt P48730). Briefly: Inhibition of wild-type human full length CSNK1D (M1 to K409 residues) expressed in Escherichia coli BL21 assessed as residual activity at 1000 nM after 30 mins by Kinomescan method relative to control. Put shortly: as §3
Sequence of Casein kinase I isoform delta (Homo sapiens) (P48730 whole entry, looked up, the tested form may be a part, canonical isoform): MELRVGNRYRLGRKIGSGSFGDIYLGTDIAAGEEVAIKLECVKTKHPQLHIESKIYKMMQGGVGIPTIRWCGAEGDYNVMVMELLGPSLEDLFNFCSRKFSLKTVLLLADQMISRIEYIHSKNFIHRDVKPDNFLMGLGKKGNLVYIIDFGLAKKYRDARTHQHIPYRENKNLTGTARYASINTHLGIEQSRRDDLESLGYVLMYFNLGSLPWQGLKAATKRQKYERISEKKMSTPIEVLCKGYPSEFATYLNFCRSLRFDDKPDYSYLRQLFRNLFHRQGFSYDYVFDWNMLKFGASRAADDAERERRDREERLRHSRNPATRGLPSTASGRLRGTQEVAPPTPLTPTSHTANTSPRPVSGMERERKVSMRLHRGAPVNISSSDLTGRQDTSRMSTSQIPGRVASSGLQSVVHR

Sequence of Maternal embryonic leucine zipper kinase (Homo sapiens) (Q14680 whole entry, looked up, the tested form may be a part): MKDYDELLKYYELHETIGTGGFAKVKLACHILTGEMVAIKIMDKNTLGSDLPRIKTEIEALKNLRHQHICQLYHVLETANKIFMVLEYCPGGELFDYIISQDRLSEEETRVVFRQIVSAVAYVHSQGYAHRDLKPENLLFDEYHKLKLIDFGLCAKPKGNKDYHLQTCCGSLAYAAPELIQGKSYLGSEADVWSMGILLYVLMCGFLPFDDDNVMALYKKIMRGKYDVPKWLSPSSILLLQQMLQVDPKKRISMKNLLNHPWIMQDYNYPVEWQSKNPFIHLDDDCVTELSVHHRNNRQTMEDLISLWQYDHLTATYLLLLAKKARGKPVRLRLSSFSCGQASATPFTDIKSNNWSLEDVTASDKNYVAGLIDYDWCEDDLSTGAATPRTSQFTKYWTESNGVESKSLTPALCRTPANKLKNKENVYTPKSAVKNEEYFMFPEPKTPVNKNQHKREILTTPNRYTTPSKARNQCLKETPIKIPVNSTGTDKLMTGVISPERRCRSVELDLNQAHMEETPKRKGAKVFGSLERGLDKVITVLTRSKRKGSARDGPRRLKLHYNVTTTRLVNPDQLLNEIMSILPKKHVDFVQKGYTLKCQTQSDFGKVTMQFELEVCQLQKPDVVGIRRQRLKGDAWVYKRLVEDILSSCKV
Sequence of Serine/threonine-protein kinase DCLK2 (Homo sapiens) (Q8N568 whole entry, the tested form may be a part): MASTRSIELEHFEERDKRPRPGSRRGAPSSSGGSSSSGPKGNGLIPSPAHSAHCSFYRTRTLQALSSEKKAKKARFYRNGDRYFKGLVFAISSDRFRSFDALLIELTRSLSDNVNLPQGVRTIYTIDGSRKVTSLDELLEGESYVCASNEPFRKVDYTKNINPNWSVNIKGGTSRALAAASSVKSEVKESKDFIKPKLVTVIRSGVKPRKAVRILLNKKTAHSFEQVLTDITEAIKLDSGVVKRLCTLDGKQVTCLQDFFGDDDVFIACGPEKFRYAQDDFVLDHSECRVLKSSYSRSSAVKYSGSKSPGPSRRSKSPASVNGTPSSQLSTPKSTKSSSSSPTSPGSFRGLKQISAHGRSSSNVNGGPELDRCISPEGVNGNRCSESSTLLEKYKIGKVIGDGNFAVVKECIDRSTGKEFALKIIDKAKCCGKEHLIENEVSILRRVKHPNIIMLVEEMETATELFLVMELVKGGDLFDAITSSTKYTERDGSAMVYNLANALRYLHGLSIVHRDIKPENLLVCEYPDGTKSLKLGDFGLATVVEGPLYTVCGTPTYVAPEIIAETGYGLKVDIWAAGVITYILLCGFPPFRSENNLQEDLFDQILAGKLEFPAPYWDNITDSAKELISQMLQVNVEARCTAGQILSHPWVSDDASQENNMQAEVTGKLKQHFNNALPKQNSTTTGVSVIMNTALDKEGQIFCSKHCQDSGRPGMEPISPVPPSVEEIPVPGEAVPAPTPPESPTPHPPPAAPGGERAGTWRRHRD
Sequence of PDGFRA (platelet-derived growth factor receptor alpha) (P16234 whole entry, the tested form may be a part): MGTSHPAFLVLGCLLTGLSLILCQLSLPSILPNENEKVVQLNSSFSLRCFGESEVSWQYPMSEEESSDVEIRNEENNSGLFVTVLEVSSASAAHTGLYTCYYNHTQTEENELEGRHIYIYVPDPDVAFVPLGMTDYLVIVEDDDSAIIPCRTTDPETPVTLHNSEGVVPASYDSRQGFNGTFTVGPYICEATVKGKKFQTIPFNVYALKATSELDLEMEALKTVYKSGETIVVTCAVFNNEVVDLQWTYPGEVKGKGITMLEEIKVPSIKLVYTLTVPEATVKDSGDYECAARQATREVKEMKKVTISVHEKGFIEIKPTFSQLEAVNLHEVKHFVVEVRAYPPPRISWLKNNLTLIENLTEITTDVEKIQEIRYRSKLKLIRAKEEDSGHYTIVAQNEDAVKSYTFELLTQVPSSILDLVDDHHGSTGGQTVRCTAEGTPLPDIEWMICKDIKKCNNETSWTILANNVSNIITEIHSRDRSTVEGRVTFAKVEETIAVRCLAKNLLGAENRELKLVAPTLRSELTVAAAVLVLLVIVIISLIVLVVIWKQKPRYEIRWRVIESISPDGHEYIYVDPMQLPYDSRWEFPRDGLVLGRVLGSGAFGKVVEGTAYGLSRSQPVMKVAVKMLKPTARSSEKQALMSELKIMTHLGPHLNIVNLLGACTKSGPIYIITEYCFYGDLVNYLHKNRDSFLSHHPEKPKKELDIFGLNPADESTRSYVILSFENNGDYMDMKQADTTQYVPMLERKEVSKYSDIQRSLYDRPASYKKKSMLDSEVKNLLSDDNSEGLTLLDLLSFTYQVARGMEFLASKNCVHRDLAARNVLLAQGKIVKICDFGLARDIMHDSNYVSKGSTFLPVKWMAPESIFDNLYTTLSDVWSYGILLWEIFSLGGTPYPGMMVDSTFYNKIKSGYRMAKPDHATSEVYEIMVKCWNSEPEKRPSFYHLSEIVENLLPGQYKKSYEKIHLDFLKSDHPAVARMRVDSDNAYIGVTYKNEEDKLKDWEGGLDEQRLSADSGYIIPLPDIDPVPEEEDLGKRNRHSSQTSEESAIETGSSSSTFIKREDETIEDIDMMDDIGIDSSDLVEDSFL
Sequence of Atypical kinase COQ8B, mitochondrial (Homo sapiens) (Q96D53 whole entry, the tested form may be a part): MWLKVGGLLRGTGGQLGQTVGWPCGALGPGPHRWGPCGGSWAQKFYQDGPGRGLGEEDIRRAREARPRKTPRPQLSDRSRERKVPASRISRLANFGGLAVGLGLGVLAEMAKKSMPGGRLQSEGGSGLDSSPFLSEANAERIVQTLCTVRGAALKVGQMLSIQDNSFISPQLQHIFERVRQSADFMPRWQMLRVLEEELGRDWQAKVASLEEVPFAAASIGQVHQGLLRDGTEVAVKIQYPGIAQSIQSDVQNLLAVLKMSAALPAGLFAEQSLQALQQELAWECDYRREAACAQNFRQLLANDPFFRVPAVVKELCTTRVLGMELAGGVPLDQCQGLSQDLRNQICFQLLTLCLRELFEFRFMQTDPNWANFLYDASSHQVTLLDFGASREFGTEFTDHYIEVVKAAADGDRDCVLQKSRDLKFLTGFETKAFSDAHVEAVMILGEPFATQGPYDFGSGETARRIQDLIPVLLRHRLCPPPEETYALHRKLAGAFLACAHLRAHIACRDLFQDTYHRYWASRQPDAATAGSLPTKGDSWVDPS
Sequence of Mitogen-activated protein kinase kinase kinase 7 (Homo sapiens) (O43318 whole entry, the tested form may be a part): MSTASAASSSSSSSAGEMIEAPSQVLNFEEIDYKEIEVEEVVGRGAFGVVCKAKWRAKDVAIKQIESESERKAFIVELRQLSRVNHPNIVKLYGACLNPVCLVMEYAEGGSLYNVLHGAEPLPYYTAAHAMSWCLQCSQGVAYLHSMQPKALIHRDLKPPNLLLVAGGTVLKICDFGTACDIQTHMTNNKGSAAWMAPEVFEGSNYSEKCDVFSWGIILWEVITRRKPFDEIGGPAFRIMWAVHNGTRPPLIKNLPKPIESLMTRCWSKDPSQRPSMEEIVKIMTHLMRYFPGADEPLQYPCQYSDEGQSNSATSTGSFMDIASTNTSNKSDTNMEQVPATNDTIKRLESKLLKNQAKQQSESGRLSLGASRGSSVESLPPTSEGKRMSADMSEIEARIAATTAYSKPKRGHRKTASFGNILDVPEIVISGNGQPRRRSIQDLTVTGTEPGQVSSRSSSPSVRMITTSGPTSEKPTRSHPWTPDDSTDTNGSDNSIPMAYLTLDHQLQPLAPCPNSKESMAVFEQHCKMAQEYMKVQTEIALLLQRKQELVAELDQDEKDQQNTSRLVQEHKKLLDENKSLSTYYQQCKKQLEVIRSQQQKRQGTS
Sequence of Dual specificity protein kinase CLK3 (Homo sapiens) (P49761 whole entry, looked up, the tested form may be a part): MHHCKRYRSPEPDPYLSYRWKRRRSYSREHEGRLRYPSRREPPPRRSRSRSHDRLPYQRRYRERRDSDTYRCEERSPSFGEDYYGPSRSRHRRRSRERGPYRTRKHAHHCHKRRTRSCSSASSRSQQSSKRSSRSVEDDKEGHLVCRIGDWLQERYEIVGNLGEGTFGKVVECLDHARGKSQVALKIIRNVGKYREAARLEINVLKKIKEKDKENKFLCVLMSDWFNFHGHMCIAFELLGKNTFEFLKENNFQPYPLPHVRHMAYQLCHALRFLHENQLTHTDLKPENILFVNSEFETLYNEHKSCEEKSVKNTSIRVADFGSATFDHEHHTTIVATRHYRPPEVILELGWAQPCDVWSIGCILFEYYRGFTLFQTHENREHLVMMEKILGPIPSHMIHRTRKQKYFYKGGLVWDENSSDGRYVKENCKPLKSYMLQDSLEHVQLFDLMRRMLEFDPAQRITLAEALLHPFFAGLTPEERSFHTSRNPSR
Sequence of Testis-specific serine/threonine-protein kinase 3 (Homo sapiens) (Q96PN8 whole entry, the tested form may be a part): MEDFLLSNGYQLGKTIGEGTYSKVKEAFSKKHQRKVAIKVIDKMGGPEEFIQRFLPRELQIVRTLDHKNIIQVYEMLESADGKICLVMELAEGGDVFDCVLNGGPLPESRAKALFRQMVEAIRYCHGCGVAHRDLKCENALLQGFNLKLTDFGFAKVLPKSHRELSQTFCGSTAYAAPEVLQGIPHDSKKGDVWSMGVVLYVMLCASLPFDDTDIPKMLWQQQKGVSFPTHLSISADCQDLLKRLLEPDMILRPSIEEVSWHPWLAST

For the compound `COc1cc(OC)c(Cl)c(N2Cc3cnc(Nc4ccc(F)cc4)nc3N(C3CCN(C(=O)/C=C/CN(C)C)CC3)C2=O)c1Cl`, the Activity was determined as 78% in the data set filed under Homo sapiens; 73% in [1]; 87% in data set [2]; 97% in data set [3]; 100% in data set [4]; 90% in data set [5]. For the same compound, the Activity in data set [6] is 100%; in [7], 100%; in data set [8] it was 100%; in [9], 100%; in data set [11], 79%; in data set [12] it was 100%. Also, the Activity in [13] came out at 88%; in data set [14] it was 98%; in data set [15], 80%; in data set [16] it was 100%; in [17], 94%; in data set [18], 100%. Also, the figures for the Activity in [19] and in data set [20] were 19% and 96%, respectively. For the same compound, the activity at 0.5 h, 1 µM in data set [10] was found to be 62%.

These data come from ChEMBL document CHEMBL4043093, “2-Oxo-3, 4-dihydropyrimido[4, 5-d]pyrimidinyl derivatives as new irreversible pan fibroblast growth factor receptor (FGFR) inhibitors” (Eur J Med Chem, 2017).
